Assay results gathered from unrelated publications.
Lines come from different studies, so protocols differ.
Observed: cell growth or viability

Compound	cell line	technique	concentration	time	endpoint	value
CN(C)CCNC(=O)c1ccc(-c2nc3ccc4[nH]ncc4c3c3c2CCCCC3)c(F)c1	G-361	–	–	72 h	GI50	3.55 µM
Cc1ccc(CN2C(=O)C(=Nc3c(C(C)C)cccc3C(C)C)c3ccccc32)cc1	B16	MTT	–	48 h	IC50	57.2 µM
Cc1n[nH]c2ccc3nc(-c4ccc(C(=O)NCCN(C)C)cc4F)c4c(c3c12)CCCCC4	G-361	–	–	72 h	GI50	> 10 µM
O=c1cc(OCc2cc(-c3ccccn3)no2)c2ccccc2o1	Z-138	MTS	–	72 h	IC50	> 100 µM
Cc1nc(Nc2ncc(C(=O)Nc3c(C)cccc3Cl)s2)cc(N2CC[C@H](O)C2)n1	Z-138	ATP luminescence	10 µM	72 h	inhibition	56%
COc1cc([C@@H]2c3cc4c(cc3[C@@H](O[C@@H]3O[C@@H]5CO[C@@H](C)O[C@H]5[C@H](O)[C@H]3O)[C@H]3COC(=O)[C@H]23)OCO4)cc(OC)c1O	Z-138	MTS	–	72 h	IC50	0.08 µM
CN(C)CCNC(=O)c1ccc(-c2nc3ccc4[nH]ncc4c3c3c2CCCC3)cc1	G-361	–	–	72 h	GI50	3.5 µM
N#Cc1ccc(-c2cc(COc3cc(=O)oc4ccccc34)on2)cc1	Z-138	MTS	–	72 h	IC50	> 100 µM
CCc1nc(C(N)=O)c(Nc2ccc(N3CCC(N4CCN(C)CC4)CC3)c(OC)c2)nc1NC1CCOCC1	G-361	–	–	72 h	GI50	1.17 µM
O=C1C(=Nc2ccc(Cl)cc2Br)c2ccccc2N1Cc1ccc(Br)cc1	B16	MTT	–	48 h	IC50	1.65 µM
C[C@H](Nc1ccc2c(c1)OCCn1cc(N3C(=O)OC[C@H]3C(F)F)nc1-2)C(N)=O	BT-20	ATP luminescence	–	5 days	EC50	449 nM
C=CCN1C(=O)C(=Nc2cccc(C)c2)c2ccccc21	B16	MTT	–	48 h	IC50	28.6 µM
FC(F)(F)c1cc(OCc2cc(-c3ccccc3)no2)c2ccccc2n1	Z-138	MTS	–	72 h	IC50	68.2 µM
O=C(CCc1ccc(Cl)cc1)N1C(=O)C(=Nc2ccc(Cl)cc2Br)c2ccccc21	B16	MTT	–	48 h	IC50	23.6 µM
CN(C)CCNC(=O)c1ccc(-c2nc3ccc4[nH]ncc4c3c3c2CCCCC3)cc1	G-361	–	–	72 h	GI50	> 10 µM
O=C1C(=Nc2ccccc2Br)c2ccccc2N1Cc1ccccc1	B16	MTT	–	48 h	IC50	0.5 µM
Cc1nc(NC(=O)N2CCC[C@H]2C(N)=O)sc1-c1ccnc(C(C)(C)C(F)(F)F)c1	BT-20	ATP luminescence	–	5 days	EC50	2480 nM
